Data reported in ChEMBL document CHEMBL1926569, “Novel (E)-1-(4-methyl-2-(alkylamino)thiazol-5-yl)-3-arylprop-2-en-1-ones as potent antimicrobial agents” (2011).
Values after ≈ are worked out from the molar mass of the structure shown.

Experiments:
Staphylococcus aureus [1] = assay: Antibacterial activity against Staphylococcus aureus ATCC 6538 after 24 hrs by microdilution method; format: functional; conditions: ATCC 6538, 24 h
Method in brief: (§1)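 Broth microdilution in 96-well plates. Bacterial suspensions were adjusted in sterile saline to 1.0 × 10⁵ CFU/ml, prepared daily and kept at 4 °C. Compound was added to LB broth with 1.0 × 10⁴ CFU per well and shaken at 160 rpm for 24 h at […] (so in the source). MIC is the lowest concentration with no visible growth under a binocular microscope. OD655 was also read. Duplicate, repeated three times.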

Bacillus cereus [2] = assay: Antibacterial activity against clinical isolate of Bacillus cereus after 24 hrs by microdilution method; format: functional; method in brief: as §1
Micrococcus flavus [3] = assay: Antibacterial activity against Micrococcus flavus ATCC 10240 after 24 hrs by microdilution method; format: functional; conditions: ATCC 10240, 24 h; method in brief: as §1
Listeria monocytogenes [4] = assay: Antibacterial activity against Listeria monocytogenes NCTC 7973 after 24 hrs by microdilution method; format: functional; conditions: NCTC 7973, 24 h; method in brief: as §1
Pseudomonas aeruginosa [5] = assay: Antibacterial activity against Pseudomonas aeruginosa ATCC 27853 after 24 hrs by microdilution method; format: functional; conditions: ATCC 27853, 24 h; method in brief: as §1
Salmonella typhimurium [6] = assay: Antibacterial activity against Salmonella Typhimurium ATCC 13311 after 24 hrs by microdilution method; format: functional, Salmonella enterica subsp. enterica serovar Typhimurium; conditions: Salmonella enterica, ATCC 13311, 24 h; method in brief: as §1
Escherichia coli [7] = assay: Antibacterial activity against Escherichia coli ATCC 35210 after 24 hrs by microdilution method; format: functional; conditions: ATCC 35210, 24 h; method in brief: as §1
Enterococcus faecalis [8] = assay: Antibacterial activity against Enterococcus faecalis isolated from human after 24 hrs by microdilution method; format: functional; method in brief: as §1
Staphylococcus aureus [9] = assay: Antibacterial activity against Staphylococcus aureus ATCC 6538 incubated for 24 hrs followed by serial sub-cultivation for 24 hrs by microdilution method; format: functional; conditions: ATCC 6538, 24 h
Method in brief: (§2)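 MBC: after the 24 h LB broth microdilution (1.0 × 10⁴ CFU per well, 160 rpm), wells were serially sub-cultured into fresh broth plates and incubated a further 24 h. MBC is the lowest concentration with no visible growth, taken as 99.5% killing of the original inoculum. Duplicate, repeated three times.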

Bacillus cereus [10] = assay: Antibacterial activity against clinical isolate of Bacillus cereus incubated for 24 hrs followed by serial sub-cultivation for 24 hrs by microdilution; format: functional; method in brief: as §2
Micrococcus flavus [11] = assay: Antibacterial activity against Micrococcus flavus ATCC 10240 incubated for 24 hrs followed by serial sub-cultivation for 24 hrs by microdilution; format: functional; conditions: ATCC 10240, 24 h; method in brief: as §2
Listeria monocytogenes [12] = assay: Antibacterial activity against Listeria monocytogenes NCTC 7973 incubated for 24 hrs followed by serial sub-cultivation for 24 hrs by microdilution; format: functional; conditions: NCTC 7973, 24 h; method in brief: as §2
Pseudomonas aeruginosa [13] = assay: Antibacterial activity against Pseudomonas aeruginosa ATCC 27853 incubated for 24 hrs followed by serial sub-cultivation for 24 hrs by microdilution; format: functional; conditions: ATCC 27853, 24 h; method in brief: as §2
Salmonella typhimurium [14] = assay: Antibacterial activity against Salmonella Typhimurium ATCC 13311 incubated for 24 hrs followed by serial sub-cultivation for 24 hrs by microdilution; format: functional, Salmonella enterica subsp. enterica serovar Typhimurium; conditions: Salmonella enterica, ATCC 13311, 24 h; method in brief: as §2
Escherichia coli [15] = assay: Antibacterial activity against Escherichia coli ATCC 35210 incubated for 24 hrs followed by serial sub-cultivation for 24 hrs by microdilution; format: functional; conditions: ATCC 35210, 24 h; method in brief: as §2
Enterococcus faecalis [16] = assay: Antibacterial activity against Enterococcus faecalis isolated from human incubated for 24 hrs followed by serial sub-cultivation for 24 hrs by microdilution; format: functional; method in brief: as §2
Aspergillus ochraceus [17] = assay: Antifungal activity against Aspergillus ochraceus ATCC 12066 after 72 hrs by serial dilution technique; format: functional; conditions: ATCC 12066, 72 h
Method in brief: (§3)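 Modified microdilution in 96-well plates. Fungi were kept on malt agar at 4 °C. Spores were washed off in sterile 0.85% saline with 0.1% Tween 80. Compounds were dissolved at 1 mg/ml in 5% DMSO with 0.1% Tween 80 and added to malt broth with inoculum. Plates were shaken at 160 rpm for 72 h at 28 °C. Duplicate, repeated three times.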

Aspergillus niger [18] = assay: Antifungal activity against Aspergillus niger ATCC 6275 after 72 hrs by serial dilution technique; format: functional; conditions: ATCC 6275, 72 h; method in brief: as §3
Aspergillus flavus [19] = assay: Antifungal activity against Aspergillus flavus ATCC 9643 after 72 hrs by serial dilution technique; format: functional; conditions: ATCC 9643, 72 h; method in brief: as §3
Talaromyces funiculosus [20] = assay: Antifungal activity against Penicillium funiculosum ATCC 36839 after 72 hrs by serial dilution technique; format: functional; conditions: ATCC 36839, 72 h; method in brief: as §3
Penicillium ochrochloron [21] = assay: Antifungal activity against Penicillium ochrochloron ATCC 9112 after 72 hrs by serial dilution technique; format: functional; conditions: ATCC 9112, 72 h; method in brief: as §3
Trichoderma viride [22] = assay: Antifungal activity against Trichoderma viride IAM 5061 after 72 hrs by serial dilution technique; format: functional; conditions: IAM 5061, 72 h; method in brief: as §3
Candida albicans [23] = assay: Antifungal activity against Candida albicans isolated from human after 72 hrs by serial dilution technique; format: functional; method in brief: as §3
Aspergillus ochraceus [24] = assay: Antifungal activity against Aspergillus ochraceus ATCC 12066 incubated for 72 hrs followed by serial sub-cultivation for 72 hrs by serial dilution technique; format: functional; conditions: ATCC 12066, 72 h
Method in brief: (§4)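 MFC: material from 72 h malt broth microdilution wells was serially sub-cultured into fresh broth plates and incubated a further 72 h at 28 °C. Fungicidal concentration is taken from growth after sub-culture. Duplicate, repeated three times.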

Aspergillus fumigatus [25] = assay: Antifungal activity against Aspergillus fumigatus isolated from human incubated for 72 hrs followed by serial sub-cultivation for 72 hrs by serial dilution technique; format: functional; method in brief: as §4
Aspergillus niger [26] = assay: Antifungal activity against Aspergillus niger ATCC 6275 incubated for 72 hrs followed by serial sub-cultivation for 72 hrs by serial dilution technique; format: functional; conditions: ATCC 6275, 72 h; method in brief: as §4
Aspergillus flavus [27] = assay: Antifungal activity against Aspergillus flavus ATCC 9643 incubated for 72 hrs followed by serial sub-cultivation for 72 hrs by serial dilution technique; format: functional; conditions: ATCC 9643, 72 h; method in brief: as §4
Talaromyces funiculosus [28] = assay: Antifungal activity against Penicillium funiculosum ATCC 36839 incubated for 72 hrs followed by serial sub-cultivation for 72 hrs by serial dilution technique; format: functional; conditions: ATCC 36839, 72 h; method in brief: as §4
Penicillium ochrochloron [29] = assay: Antifungal activity against Penicillium ochrochloron ATCC 9112 incubated for 72 hrs followed by serial sub-cultivation for 72 hrs by serial dilution technique; format: functional; conditions: ATCC 9112, 72 h; method in brief: as §4
Trichoderma viride [30] = assay: Antifungal activity against Trichoderma viride IAM 5061 incubated for 72 hrs followed by serial sub-cultivation for 72 hrs by serial dilution technique; format: functional; conditions: IAM 5061, 72 h; method in brief: as §4
Candida albicans [31] = assay: Antifungal activity against Candida albicans isolated from human incubated for 72 hrs followed by serial sub-cultivation for 72 hrs by serial dilution technique; format: functional; method in brief: as §4
Pseudomonas aeruginosa [32] = assay: Ratio of ampicillin MIC to compound MIC for Pseudomonas aeruginosa ATCC 27853; format: functional
Aspergillus ochraceus [33] = assay: Ratio of bifonazole to compound for Aspergillus ochraceus ATCC 12066; format: functional
Aspergillus niger [34] = assay: Ratio of bifonazole to compound for Aspergillus niger ATCC 6275; format: functional
Talaromyces funiculosus [35] = assay: Ratio of bifonazole to compound for Penicillium funiculosum ATCC 36839; format: functional
Penicillium ochrochloron [36] = assay: Ratio of bifonazole to compound for Penicillium ochrochloron ATCC 9112; format: functional
Trichoderma viride [37] = assay: Ratio of bifonazole to compound for Trichoderma viride IAM 5061; format: functional
Candida albicans [38] = assay: Ratio of bifonazole to compound for Candida albicans isolated from human; format: functional
Aspergillus ochraceus [39] = assay: Ratio of ketoconazole to compound for Aspergillus ochraceus ATCC 12066; format: functional
Aspergillus fumigatus [40] = assay: Ratio of ketoconazole to compound for Aspergillus fumigatus isolated from human; format: functional
Penicillium ochrochloron [41] = assay: Ratio of ketoconazole to compound for Penicillium ochrochloron ATCC 9112; format: functional
Candida albicans [42] = assay: Ratio of ketoconazole to compound for Candida albicans isolated from human; format: functional
Aspergillus ochraceus [43] = assay: Antifungal activity against Aspergillus ochraceus after 72 hrs by serial dilution technique

MIC (Staphylococcus aureus [1]): 72.5 µM (≈ 20 µg/mL)
MIC (Bacillus cereus [2]): 36.2 µM (≈ 10 µg/mL)
MIC (Micrococcus flavus [3]): 32.6 µM (≈ 9.01 µg/mL)
MIC (Listeria monocytogenes [4]): 90.6 µM (≈ 25 µg/mL)
MIC (Pseudomonas aeruginosa [5]): 72.5 µM (≈ 20 µg/mL)
MIC (Salmonella typhimurium [6]): 54.3 µM (≈ 15 µg/mL)
MIC (Escherichia coli [7]): 54.3 µM (≈ 15 µg/mL)
MIC (Enterococcus faecalis [8]): 54.3 µM (≈ 15 µg/mL)
MIC (Aspergillus ochraceus [17]): 36.2 µM (≈ 10 µg/mL)
MIC (Aspergillus niger [18]): 36.2 µM (≈ 10 µg/mL)
MIC (Aspergillus flavus [19]): 36.2 µM (≈ 10 µg/mL)
MIC (Talaromyces funiculosus [20]): 36.2 µM (≈ 10 µg/mL)
MIC (Penicillium ochrochloron [21]): 36.2 µM (≈ 10 µg/mL)
MIC (Trichoderma viride [22]): 72.5 µM (≈ 20 µg/mL)
MIC (Candida albicans [23]): 72.5 µM (≈ 20 µg/mL)
MIC (Aspergillus ochraceus [43]): 36.2 µM (≈ 10 µg/mL)
Compound: CNc1nc(C)c(C(=O)/C=C/c2ccc(F)cc2)s1
MBC (Staphylococcus aureus [9]): 72.5 µM (≈ 20 µg/mL)
MBC (Bacillus cereus [10]): 54.3 µM (≈ 15 µg/mL)
MBC (Micrococcus flavus [11]): 72.5 µM (≈ 20 µg/mL)
MBC (Listeria monocytogenes [12]): 90.6 µM (≈ 25 µg/mL)
MBC (Pseudomonas aeruginosa [13]): 111 µM (≈ 30.6 µg/mL)
MBC (Salmonella typhimurium [14]): 72.5 µM (≈ 20 µg/mL)
MBC (Escherichia coli [15]): 72.5 µM (≈ 20 µg/mL)
MBC (Enterococcus faecalis [16]): 72.5 µM (≈ 20 µg/mL)
MFC (Aspergillus ochraceus [24]): 72.5 µM (≈ 20 µg/mL)
MFC (Aspergillus fumigatus [25]): 72.5 µM (≈ 20 µg/mL)
MFC (Aspergillus niger [26]): 72.5 µM (≈ 20 µg/mL)
MFC (Aspergillus flavus [27]): 90.6 µM (≈ 25 µg/mL)
MFC (Talaromyces funiculosus [28]): 72.5 µM (≈ 20 µg/mL)
MFC (Penicillium ochrochloron [29]): 72.5 µM (≈ 20 µg/mL)
MFC (Trichoderma viride [30]): 90.6 µM (≈ 25 µg/mL)
MFC (Candida albicans [31]): 90.6 µM (≈ 25 µg/mL)
Ratio (Pseudomonas aeruginosa [32]): 10
Ratio (Aspergillus ochraceus [33]): 10
Ratio (Aspergillus niger [34]): 10
Ratio (Talaromyces funiculosus [35]): 10
Ratio (Penicillium ochrochloron [36]): 10
Ratio (Trichoderma viride [37]): 10
Ratio (Candida albicans [38]): 10
Ratio (Aspergillus ochraceus [39]): 10
Ratio (Aspergillus fumigatus [40]): 10
Ratio (Penicillium ochrochloron [41]): 10
Ratio (Candida albicans [42]): 10
